From ChEMBL document CHEMBL4229417, “Design and synthesis of alkyl substituted pyridino[2,3-D]pyrimidine compounds as PI3Kα/mTOR dual inhibitors with improved pharmacokinetic properties and potent in vivo antitumor activity” (Bioorg Med Chem, 2018)
Calls of active or inactive are those of the source. The rule behind the calls is not given here.

Columns and labels:
[1] = AUC (0 to 24 hrs) in Beagle dog at 1 mg/kg, po administered as single dose via gavage; type: ADME, organism-based, Canis lupus familiaris; design: time < 24 hr, dose 1 mg/kg, route oral; conditions: in vivo
How it was run: (§1)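 Three male Beagle dogs (9–10 months, 9–10 kg) given 1 mg/kg by oral gavage as a solution in physiological saline with 5% DMSO. Blood was drawn at 0.25–24 h and spun within 1 h (1000 × g, 4 °C, 15 min). Plasma was stored at -20 °C. t1/2 and AUC0–24 were obtained by model-independent analysis, and Cmax and MRT directly from the plasma concentration–time data.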

[2] = Unbound clearance in pooled human liver microsomes at 50 uM pretreated for 5 mins followed by NADPH addition and measured after 120 mins by HPLC analysis; type: ADME, microsome; conditions: 2 h
How it was run: (§2)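 Pooled adult male and female human liver microsomes at 1 mg/mL in 0.1 M Tris-HCl pH 7.4, with test compound at 50 μM final. Mixtures were preincubated 5 min at 37 °C, then started with NADPH regenerating system. Reactions were stopped at 120 min with cold methanol, centrifuged, and analysed by HPLC.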

[3] = Half life in Beagle dog at 1 mg/kg, po administered as single dose via gavage; type: ADME, organism-based, Canis lupus familiaris; conditions: in vivo; how it was run: as §1
SK-OV-3 [4] = experiment: Antiproliferative activity against human SKOV3 cells assessed as reduction in cell viability after 48 hrs by CCK8 assay; type: functional, cell-based; conditions: SK-OV-3, 48 h
How it was run: (§3)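 Cells were seeded at 5000/well and grown 24 h at 37 °C, 5% CO2. They were then exposed 48 h to compound diluted from DMSO into medium (final DMSO <0.4%). CCK-8 was added for 1 h and absorbance read at 540 nm. IC50 came from the viability vs concentration (nM) curve, in triplicate.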

U-87 MG [5] = experiment: Antiproliferative activity against human U87MG cells assessed as reduction in cell viability after 48 hrs by CCK8 assay; type: functional, cell-based, U-87MG ATCC; how it was run: as §3
U-87 MG [6] = experiment: Antitumor activity against human U87MG cells xenografted in Balb/c mouse assessed as tumor growth inhibition at 10 mg/kg, ig administered daily for 10 days relative to control; type: functional, U-87MG ATCC; conditions: po, 240 h, read-out: TGI
How it was run: (§4)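 Female BALB/c nude mice (6–7 weeks, 16–20 g, SPF, 5 groups of 5) were implanted subcutaneously with 5×10^6 U87MG cells. At 100–150 mm³ they were randomized and dosed intragastrically once daily for 10 days. Body weight was recorded twice every 3 days. Tumor volume was taken as V = 1/2ab² (a length, b width).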

[7] = Mean residence time in Beagle dog at 1 mg/kg, po administered as single dose via gavage; type: ADME, organism-based, Canis lupus familiaris; conditions: in vivo; how it was run: as §1
[8] = Cmax in Beagle dog at 1 mg/kg, po administered as single dose via gavage; type: ADME, organism-based, Canis lupus familiaris; design: dose 1 mg/kg, route oral; conditions: in vivo; how it was run: as §1
MCF7 = experiment: Antiproliferative activity against human MCF7 cells assessed as reduction in cell viability after 48 hrs by CCK8 assay; type: functional, cell-based; conditions: MCF7, 48 h; how it was run: as §3
[9] = Half life in pooled human liver microsomes at 50 uM pretreated for 5 mins followed by NADPH addition and measured after 120 mins by HPLC analysis; type: ADME, microsome; how it was run: as §2
PC-3 = experiment: Antiproliferative activity against human PC3 cells assessed as reduction in cell viability after 48 hrs by CCK8 assay; type: functional, cell-based; conditions: PC-3, 48 h; how it was run: as §3
[10] = molecular target: T1, Serine/threonine-protein kinase mTOR (Homo sapiens, UniProt P42345); experiment: Inhibition of mTOR (unknown origin) using ULight-4E-BP1 peptide substrate measured after 1 hr by Lance Ultra assay
How it was run: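 mTOR (10 nM final) was reacted with ULight-4E-BP1 peptide (50 nM final) and ATP in kinase buffer for 1 h at room temperature.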

[11] = molecular target: T2, Phosphatidylinositol 4,5-bisphosphate 3-kinase catalytic subunit alpha isoform (Homo sapiens, UniProt P42336); experiment: Inhibition of PI3Kalpha (unknown origin) using PIP2 as substrate measured after 1 hr by Kinase-Glo luminescent assay
T2 sequence (P42336 whole entry, canonical isoform): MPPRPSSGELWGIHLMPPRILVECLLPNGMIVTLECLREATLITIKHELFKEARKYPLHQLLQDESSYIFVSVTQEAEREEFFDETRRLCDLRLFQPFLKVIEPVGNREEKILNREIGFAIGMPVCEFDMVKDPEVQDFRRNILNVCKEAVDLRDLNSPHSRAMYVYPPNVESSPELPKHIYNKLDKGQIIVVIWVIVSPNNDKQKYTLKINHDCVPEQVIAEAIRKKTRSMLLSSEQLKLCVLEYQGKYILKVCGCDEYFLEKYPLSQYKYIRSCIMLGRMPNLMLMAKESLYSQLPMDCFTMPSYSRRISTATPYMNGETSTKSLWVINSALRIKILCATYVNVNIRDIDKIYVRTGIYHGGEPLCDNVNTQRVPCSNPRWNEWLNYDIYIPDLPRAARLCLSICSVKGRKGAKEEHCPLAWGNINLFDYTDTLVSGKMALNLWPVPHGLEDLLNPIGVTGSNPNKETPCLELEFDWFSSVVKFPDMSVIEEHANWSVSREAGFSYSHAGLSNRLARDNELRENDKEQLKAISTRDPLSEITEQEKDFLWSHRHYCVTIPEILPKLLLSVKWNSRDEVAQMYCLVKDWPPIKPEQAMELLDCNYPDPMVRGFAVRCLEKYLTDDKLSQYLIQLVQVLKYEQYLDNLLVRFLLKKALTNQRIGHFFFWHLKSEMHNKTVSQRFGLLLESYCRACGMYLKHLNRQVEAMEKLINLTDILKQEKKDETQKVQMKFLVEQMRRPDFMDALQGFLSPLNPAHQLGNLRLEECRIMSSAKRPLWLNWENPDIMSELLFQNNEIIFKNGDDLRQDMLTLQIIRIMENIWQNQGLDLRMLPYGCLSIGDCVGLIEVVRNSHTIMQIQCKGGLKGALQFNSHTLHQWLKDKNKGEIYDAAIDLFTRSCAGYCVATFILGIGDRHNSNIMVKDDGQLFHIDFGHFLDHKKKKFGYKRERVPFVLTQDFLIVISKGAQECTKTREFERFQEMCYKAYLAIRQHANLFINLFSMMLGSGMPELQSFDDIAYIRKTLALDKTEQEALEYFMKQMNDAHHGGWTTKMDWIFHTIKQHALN

U-87 MG [12] = experiment: Antitumor activity against human U87MG cells xenografted in Balb/c mouse assessed as tumor growth inhibition at 30 mg/kg, ig administered daily for 10 days relative to control; type: functional, U-87MG ATCC; conditions: po, 240 h, read-out: TGI; how it was run: as §4
[13] = molecular target: T2, Phosphatidylinositol 4,5-bisphosphate 3-kinase catalytic subunit alpha isoform; experiment: Inhibition of PI3Kalpha in human U87MG cells assessed as reduction in AKT phosphorylation at T308 residue at 20 to 200 nM after 24 hrs by Western blot analysis relative to control; type: cell-based
How it was run: (§5)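 U87MG cells were treated at indicated concentrations for 24 h at 37 °C, then lysed in RIPA with protease/phosphatase inhibitors and 1 mM PMSF. Lysates were run on SDS–PAGE and PVDF blots probed overnight at 4 °C for AKT, pAKT Ser473, pAKT Thr308, S6RP and pS6RP Ser235/236. HRP secondary was used with chemiluminescent detection.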

[14] = molecular target: T2, Phosphatidylinositol 4,5-bisphosphate 3-kinase catalytic subunit alpha isoform; experiment: Inhibition of PI3Kalpha in human U87MG cells assessed as reduction in AKT phosphorylation at S473 residue at 20 to 200 nM after 24 hrs by Western blot analysis relative to control; type: cell-based; how it was run: as §5
[15] = molecular target: T2, Phosphatidylinositol 4,5-bisphosphate 3-kinase catalytic subunit alpha isoform; experiment: Potency index, ratio of AZD8055 IC50 to test compound IC50 for PI3Kalpha (unknown origin)
U-87 MG [16] = experiment: Antitumor activity against human U87MG cells xenografted in Balb/c mouse assessed as tumor growth inhibition at 3 mg/kg, ig administered daily for 10 days relative to control; type: functional, U-87MG ATCC; conditions: po, 240 h, read-out: TGI; how it was run: as §4
U-87 MG [17] = experiment: Antitumor activity against human U87MG cells xenografted in ig dosed Balb/c mouse assessed as tumor growth inhibition administered daily for 10 days; type: functional, organism-based; conditions: U-87MG ATCC; how it was run: as §4
SK-OV-3 [18] = experiment: Potency index, ratio of AZD8055 IC50 to test compound IC50 for human SKOV3 cells; type: functional
[19] = molecular target: T2, Phosphatidylinositol 4,5-bisphosphate 3-kinase catalytic subunit alpha isoform; experiment: Inhibition of PI3Kalpha in human U87MG cells assessed as reduction in AKT phosphorylation at T308 residue at 2 nM after 24 hrs by Western blot analysis relative to control; type: cell-based; how it was run: as §5
[20] = molecular target: T2, Phosphatidylinositol 4,5-bisphosphate 3-kinase catalytic subunit alpha isoform; experiment: Inhibition of PI3Kalpha in human U87MG cells assessed as reduction in AKT phosphorylation at S473 residue at 2 nM after 24 hrs by Western blot analysis relative to control; type: cell-based; how it was run: as §5
[21] = molecular target: T2, Phosphatidylinositol 4,5-bisphosphate 3-kinase catalytic subunit alpha isoform; experiment: Inhibition of PI3Kalpha in human U87MG cells assessed as reduction in S6 phosphorylation at Ser235/236 after 24 hrs by Western blot analysis; type: cell-based; how it was run: as §5
[22] = molecular target: T1, Serine/threonine-protein kinase mTOR; experiment: Potency index, ratio of AZD8055 IC50 to test compound IC50 for mTOR (unknown origin)
Mus musculus = experiment: Toxicity in Balb/c mouse xenografted with human U87MG cells assessed as body weight loss at 3 to 30 mg/kg, ig administered daily for 10 days measured twice every 3 days during compound dosing; type: organism-based; conditions: in vivo, po; how it was run: as §4

Row | Compound | IC50 (SK-OV-3 [4]) [nM] | IC50 (U-87 MG [5]) [nM] | IC50 (MCF7) [nM] | IC50 (PC-3) [nM] | IC50 [10] [nM] | IC50 [11] [nM] | also measured
1 | COc1ccc(-c2ccc3c(N4CCOC[C@@H]4C)nc(N4CCOC[C@@H]4C)nc3n2)cc1CO [AZD-8055] | 55 | 21.2 | 27 | 36.7 | – | – | AUC(0-t) at 24 h [1]: 787 ng·h/mL; CL free [2]: 28.6 µL/min/mg; half-life [3]: 4.5 h; inhibition in vivo at 10 mg/kg (U-87 MG [6]): 59%; MRT [7]: 3.1 h; Cmax [8]: 228 ng/mL; half-life at 50 µM [9]: 0.35 h
2 | COc1ccc(-c2ccc3c(N4CCOC[C@@H]4C)nc(C4CCOCC4)nc3n2)cc1CO | 118 | 94.2 | 443 | 476 | 53 | > 10000 | –
3 | CNC(=O)c1cccc(-c2ccc3c(N4CCOC[C@@H]4C)nc(C(C)(C)C)nc3n2)c1 | 58.6 | 32.5 | 31 | 110 | 72 | 1300 | –
4 | COc1ccc(-c2ccc3c(N4CCOC[C@@H]4C)nc(C)nc3n2)cc1CO | 49.1 | 91.9 | 77.3 | 66 | 95 | > 10000 | –
5 | COc1ccc(-c2ccc3c(N4CCOCC4)nc(CN)nc3n2)cc1CO | > 1000 | > 1000 | > 1000 | > 1000 | 146 | > 10000 | –
6 | COc1ccc(-c2ccc3c(N4CCOC[C@@H]4C)nc(C(C)(C)C)nc3n2)cc1CO | 7 | 3.2 | 6 | 23 | 2 | 400 | AUC(0-t) at 24 h [1]: 857 ng·h/mL; CL free [2]: 28.1 µL/min/mg; inhibition in vivo at 30 mg/kg (U-87 MG [12]): 83%; half-life [3]: 5.4 h; inhibition [13]: 100%; inhibition [14]: 100%; Ratio IC50 [15]: 10; inhibition in vivo at 3 mg/kg (U-87 MG [16]): 28%; TGI (U-87 MG [17]): Dose-dependent effect; Ratio IC50 (SK-OV-3 [18]): 8; inhibition in vivo at 10 mg/kg (U-87 MG [6]): 64%; MRT [7]: 4.3 h; inhibition [19]: Active; inhibition [20]: Active; Cmax [8]: 288 ng/mL; inhibition [21]: Dose-dependent effect; Ratio IC50 [22]: 4; Activity (Mus musculus): Non-Toxic; half-life at 50 µM [9]: 0.515 h

Further lines, with some results ahead:

Row | IC50 (SK-OV-3 [4]) [nM] | IC50 (U-87 MG [5]) [nM] | IC50 (MCF7) [nM] | IC50 (PC-3) [nM] | IC50 [10] [nM] | IC50 [11] [nM] | Compound | also measured
7 | > 1000 | > 1000 | > 1000 | > 1000 | > 500 | > 10000 | COc1ccc(-c2ccc3c(N4CCOCC4)nc(CS(C)(=O)=O)nc3n2)cc1CO | –
8 | 640 | 821 | > 1000 | > 1000 | 48 | 3200 | COc1ccc(-c2ccc3c(N4CCOCC4)nc(C(N)=O)nc3n2)cc1CO | –
9 | 125 | 85.5 | 225 | 212 | 30 | > 10000 | COc1ccc(-c2ccc3c(N4CCOC[C@@H]4C)nc(C4=CCOCC4)nc3n2)cc1CO | –
10 | > 1000 | > 1000 | > 1000 | > 1000 | > 500 | > 10000 | COc1ccc(-c2ccc3c(N4CCOCC4)nc(C(CO)CO)nc3n2)cc1CO | –
11 | 54.5 | 90.3 | 186 | 66.6 | 88 | > 10000 | COc1ccc(-c2ccc3c(N4CCOCC4)nc(CC#N)nc3n2)cc1CO | –
12 | 52.4 | 89.2 | 72 | 163 | 29 | > 10000 | COc1ccc(-c2ccc3c(N4CCOC[C@@H]4C)nc(CC(OC)OC)nc3n2)cc1CO | –
13 | 44.7 | 33.8 | 54 | 155 | 10 | 3000 | COc1ccc(-c2ccc3c(N4CCOC[C@@H]4C)nc(C(C)C)nc3n2)cc1CO | –
14 | 660 | 920 | > 1000 | > 1000 | 32 | 2600 | COc1ccc(-c2ccc3c(N4CCOCC4)nc(C#N)nc3n2)cc1CO | –
